High-throughput results as filed in PubChem BioAssay.
MrgX1 PAM – human MrgX1 positive allosteric modulation, primary screen; Q96LB2; MrgX1-HEK293, Fluo-4 calcium flux, FDSS; hits give high values; B-score at 10 µM; 0.63% of 310,000 active;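 active = plate-corrected calcium response at least 3 library SD above typical, normal starting fluorescence, not activating the receptor alone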;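 note: compound read alongside a low EC10 to EC30 dose of BAM8-22 agonist; peak minus trough fluorescence over baseline measured at the second addition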
Kir21 inh – Kir2.1 (mouse) channel inhibition. AID 1672. HEK293-Kir2.1, FluxOR thallium flux fluorescence; hits give low values. 0.85% of 310,000 active. B-score at 10 µM. P35561;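 active = fluorescence ratio B-score at or below minus 3 SD of library scores, with starting-brightness B-score within 2 SD, cut at about -4.2 in these data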;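 note: channel flux triggered by added potassium and thallium sulfate stimulus; B-score of peak minus minimum fluorescence over baseline after thallium stimulus; more negative B-score means stronger Kir2.1 block with less thallium influx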
MrgX1 agonist – activates human MrgX1 receptor signaling | Q96LB2 | MrgX1-HEK293 cells, Fluo-4 calcium fluorescence, agonist mode; hits give high values | B-score at 10 µM | 0.44% of 310,000 active | AID 588627;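 active = calcium response B-score plate-corrected fluorescence ratio at least 3 library SD, with starting fluorescence B-score inside 5 SD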
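Material: MrgX1-expressing HEK293 cells; input: 15,000 cells per well; doses: test compound given as first of three sequential additions; schedule: overnight plating before 1 h dye loading; technique: Fluo-4 NW calcium-flux fluorescence, kinetic read; evaluation: baseline-normalised fluorescence change ratio, B-scored; control set: plate-wise positive and negative controls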
RGS4 pot – potentiators or activators of RGS4 | HEK293 M3R/inducible RGS4, carbachol calcium flux Fluo4; hits give low values | B-score at 10 µM | 0.92% of 310,000 active | AID 463111;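 active = B-score of the integrated calcium signal more than 4 SD below the library mean, with starting fluorescence not abnormally high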;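 note: negative B-score means reduced calcium response which marks RGS4 activation or potentiation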
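System: HEK293 FlpIn-TREx cells, stable M3R, doxycycline-inducible RGS4. Timing: overnight RGS4 induction, 30 min dye load 37 °C, 20 min compound RT. Also added: carbachol, ECmax concentration. Measured by: Fluo4 fluorescence kinetic imaging of calcium. Evaluation: integrated calcium ratio converted to B score.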
RGS4 block – human RGS4 inhibition | P49798 | HEK293 M3R/RGS4 inducible, Fluo-4 calcium flux; hits give high values; triggered by carbachol at its EC20 | B-score at 10 µM | 0.45% of 310,000 active | AID 463165;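 active = B-score, a plate-corrected calcium signal, over three deviations above library mean, with baseline fluorescence within five deviations of library mean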;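 note: RGS4 expression induced by doxycycline in cells with stable M3 receptor; B-score is computed from the integrated fluorescence ratio over baseline after carbachol; higher B-score means a larger calcium signal and so more RGS4 inhibition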
MrgX1 antagonist – blocks BAM8-22 activation of human MrgX1 receptor | 1.3% of 310,000 active | B-score at 10 µM | MRGX1-HEK293 calcium flux, Fluo-4, BAM8-22 antagonism; hits give low values | Q96LB2 | AID 588676;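 active = calcium-response B-score plate-corrected more than 3 library SD below zero, starting fluorescence within 5 deviations, no agonist response on first addition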;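 note: peak minus trough fluorescence over baseline after final BAM8-22 challenge near maximal dose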
hERG ctr – hERG (human) inhibition as Kir2.1 counter-screen. shares compounds with Kir21 inh. hERG-expressing cells, thallium flux. inhibition, % at 10 µM. 20% of 320 active;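 note: host cells are CHO cells stably expressing hERG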
Target sequence (Q12809 whole entry, looked up): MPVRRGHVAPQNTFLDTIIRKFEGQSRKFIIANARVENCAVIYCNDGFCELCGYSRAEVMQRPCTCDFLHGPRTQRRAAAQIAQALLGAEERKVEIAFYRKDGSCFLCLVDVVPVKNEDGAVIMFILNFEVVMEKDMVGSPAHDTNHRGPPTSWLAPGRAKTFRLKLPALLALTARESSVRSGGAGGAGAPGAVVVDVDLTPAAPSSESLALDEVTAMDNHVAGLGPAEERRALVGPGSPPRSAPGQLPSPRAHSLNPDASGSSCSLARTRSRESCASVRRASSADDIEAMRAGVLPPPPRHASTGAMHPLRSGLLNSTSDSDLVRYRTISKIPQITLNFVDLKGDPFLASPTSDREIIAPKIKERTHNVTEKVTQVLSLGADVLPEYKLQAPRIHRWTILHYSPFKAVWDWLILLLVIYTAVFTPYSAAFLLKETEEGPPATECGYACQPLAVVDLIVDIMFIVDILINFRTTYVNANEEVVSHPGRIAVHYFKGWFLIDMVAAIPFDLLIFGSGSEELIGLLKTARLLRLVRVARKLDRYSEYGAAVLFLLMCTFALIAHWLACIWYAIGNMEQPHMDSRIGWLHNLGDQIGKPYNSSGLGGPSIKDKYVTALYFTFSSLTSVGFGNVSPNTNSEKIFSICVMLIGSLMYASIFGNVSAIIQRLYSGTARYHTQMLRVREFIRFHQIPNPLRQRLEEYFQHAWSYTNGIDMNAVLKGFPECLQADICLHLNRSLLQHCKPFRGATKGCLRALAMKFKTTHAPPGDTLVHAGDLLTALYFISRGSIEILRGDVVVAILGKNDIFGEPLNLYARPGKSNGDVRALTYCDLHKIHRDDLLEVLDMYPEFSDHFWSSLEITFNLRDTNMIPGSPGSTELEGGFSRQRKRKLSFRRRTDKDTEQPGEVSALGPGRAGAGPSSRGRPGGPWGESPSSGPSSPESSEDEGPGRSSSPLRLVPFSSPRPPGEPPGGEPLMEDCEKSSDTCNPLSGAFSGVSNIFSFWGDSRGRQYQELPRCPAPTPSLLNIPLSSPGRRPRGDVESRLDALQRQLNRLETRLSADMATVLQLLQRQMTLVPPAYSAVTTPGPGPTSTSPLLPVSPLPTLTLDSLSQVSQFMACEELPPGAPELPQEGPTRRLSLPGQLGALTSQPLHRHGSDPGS
KCNK9 spec – selectivity of Kir2.1 inhibitors: effect on human KCNK9. shares compounds with Kir21 inh. KCNK9-expressing cells, ion flux inhibition. inhibition, % at 10 µM. 5% of 320 active. AID 2329
Kir21 ephys inh – inhibitors of mouse Kir2.1 potassium channel | inhibition, % at 25 µM | 71% of 320 active | Kir2.1 cells, automated patch-clamp current inhibition | shares compounds with Kir21 inh
Starred values were filed as active, the others as inactive; i = inactive; . = no result given. The list is not random: actives were taken first. Their share in the collection is about 4.1%. Unless noted, the rule behind the calls is not given here.

SMILES	MrgX1 PAM	Kir21 inh	MrgX1 agonist	RGS4 pot	RGS4 block	MrgX1 antagonist	others
O=P(Oc1ccccc1)(Oc1ccccc1)c1ccccc1	i	-5.9*	i	i	i	i
COc1cccc(N2C(=O)CC(=O)NC2=O)c1	i	-0.58	i	i	i	i
CCN(CC)CCCOC(=O)C(OC(C)C)(c1ccccc1)c1ccccc1	i	-1.3	i	-11*	i	i
CCOP(=O)(C#CC(C)(C)C)C(O)(c1ccccc1)C(F)(F)F (stereo not given)	i	-4.3*	i	i	i	i
O=c1[nH]c(O)c(C=NC2CCN(Cc3ccccc3)CC2)c(=O)[nH]1	i	0.01	i	i	i	i
CCOC(=O)c1cccc(-[n+]2c(-c3ccccc3)cc(-c3ccccc3)cc2-c2ccccc2)c1	i	-11*	i	-7.7*	i	-6.8*
COCCNP(=O)(c1ccccc1)c1nc2ccccc2s1 (stereo not given)	i	1.4	i	i	i	i
CN(C)CCOC(=O)c1cn(Cc2ccccc2)c2ccccc12	i	-7*	i	i	i	i	hERG ctr=53%*;KCNK9 spec=i;Kir21 ephys inh=33%*
FC(F)(F)c1ccc2c(c1)N(CCCN1CCN(CCCl)CC1)c1ccccc1S2	i	-0.52	i	-8.9*	i	i
Cc1ccc(CN2CCN(Cc3ccccc3F)CC2)cc1	i	-11*	i	i	i	i	hERG ctr=i;KCNK9 spec=i;Kir21 ephys inh=58%*
O=[N+]([O-])c1ccc(N2CCCCCC2)c2nonc12	i	-9	i	i	i	i
COc1ccc(C(=O)C2CCCN(Cc3ccsc3)C2)cc1OC (stereo not given)	i	-1.6	i	i	i	i
CN(C)c1ccc(-[n+]2c(-c3ccccc3)cc(-c3ccccc3)cc2-c2ccccc2)cc1	.	-15*	.	-9*	i	.
Fc1ccc(C(OCCN2CCCC2)c2ccc(Br)cc2)cc1 (stereo not given)	i	-8.4*	i	-9.8*	i	i	hERG ctr=70%*;KCNK9 spec=i;Kir21 ephys inh=i
CCCCCCOc1ccc(CN2CCN(C)CC2)cc1	i	-4.8*	i	i	i	i
Clc1ccccc1C1NCc2ccccc2-n2cccc21 (stereo not given)	i	-5.2*	i	i	i	i
OC(c1ccncc1)(c1ccc(F)cc1)c1ccc(F)cc1	i	-1.8	i	i	i	i
O=C(C(=O)N1CCOCC1)c1cn(CCCOc2ccccc2)c2ccccc12	i	-0.38	i	i	i	i
Cc1nc2ccccc2c(=O)n1/N=C/c1cc(Br)cc(Br)c1O	i	0.87	i	i	i	-8.6*
CCc1ccc(N2C(=O)NC(=O)/C(=C\C=C\c3ccco3)C2=O)cc1	i	0.66	i	i	i	i
COC(=O)[C@H]1C[C@@H]1[C@H](NP(=O)(c1ccccc1)c1ccccc1)c1ccccc1	i	-0.25	i	i	i	i
COc1ccc(CN2CCCC(C(=O)c3cccc(Cl)c3)C2)cc1 (stereo not given)	i	-8.8*	i	i	i	i
Cc1cccc(CCNCc2cc3cccc(C)c3[nH]c2=O)c1	i	-6.9*	i	i	i	i	hERG ctr=i;KCNK9 spec=i;Kir21 ephys inh=33%*
CC(C)(C)C(=O)OC[N+](C)(C)CCOC(=O)C(O)(c1ccccc1)C1CCCC1 (stereo not given)	i	2.7	i	-7.5*	i	i
CC1CN=C(NCc2ccncc2)S1 (stereo not given)	i	-0.47	i	i	i	i
SMILES	MrgX1 PAM	Kir21 inh	MrgX1 agonist	RGS4 pot	RGS4 block	MrgX1 antagonist	others
CCOc1ccc(Cl)cc1CNCCc1ccccc1F	i	-8.9*	i	i	i	i	hERG ctr=i;KCNK9 spec=i;Kir21 ephys inh=52%*
Fc1ccc(CCNCc2ccc(Cl)c(Cl)c2)cc1	i	-6.2*	i	i	i	i
c1ccc2c(c1)CC1CNCc3cccc(c31)S2 (stereo not given)	i	-8.1*	i	i	i	i
Oc1ccccc1C1NCc2ccccc2-n2cccc21 (stereo not given)	i	-4.5*	i	i	i	i
Cc1c(N=Cc2c(O)n(Cc3ccccc3)c(=O)[nH]c2=O)c(=O)n(-c2ccccc2)n1C	i	0.7	i	i	i	i
O=S(=O)(F)c1ccc2nc(-c3cccc(Sc4ccccc4)c3)cc(Cl)c2c1	i	-2.5	i	i	i	i
FC(F)(F)c1cccc(NC2=NCCCS2)c1	i	-0.45	i	i	i	i
CCOP(=O)(C#Cc1ccccc1)C(O)c1ccc(Br)cc1 (stereo not given)	17*	-3.3	i	i	i	i
CCC(=O)c1cn(Cc2ccccc2)c2ccccc12	i	0.01	i	i	i	i
Cc1ccccc1-n1c(O)c(/C=C2/C(c3ccccc3)=Nc3ccccc32)c(=O)[nH]c1=O	i	-1.8	i	i	i	i
CCc1ccc(CN2CCN(Cc3ccc(SC)cc3)CC2)cc1	i	-7.2*	i	i	i	i	hERG ctr=60%*;KCNK9 spec=i;Kir21 ephys inh=15%*
C[N+]1(C)C2CCC1CC(OC(=O)C(CO)c1ccccc1)C2 (stereo not given)	i	1.1	i	-8.6*	i	i
CCCC(CCC)C(=O)OC[N+](C)(C)CCOC(=O)C(O)(c1ccccc1)C1CCCC1 (stereo not given)	i	-0.16	i	i	i	i
COc1cc(CNCCc2c[nH]c3ccccc23)cc(OC)c1	i	-2.4	i	i	i	i
COc1ccc(CCC(C)NCCc2ccccc2)cc1 (stereo not given)	i	-3.8	i	i	i	i
